Results of several laboratories.
Each line is one published result; the experiments were not run side by side.
Read-out: cell growth or viability

Compound	cell line	assay	conditions	measurement	result
N[C@@H](Cc1ccc(N(CCCl)CCCl)cc1)C(=O)O	HepG2	CCK-8	48 h	IC50	36.5 µM
CC[C@@]1(OC(=O)[C@@H](N)CCCCN)C(=O)OCc2c1cc1n(c2=O)Cc2cc3cc4c(cc3nc2-1)OCO4	HepG2	MTT	–	IC50	0.035 µM
N.N.[Cl][Pt][Cl]	A-431	MTT	24 h, dark	IC50	40.1 µM
O=c1ccc2ccc3occc3c2o1	HepG2	WST-1	48 h	IC50	13.8 µM
N.N.[Cl][Pt][Cl]	HEK-293T	XTT	24 h	IC50	64.4 µM
N.N.[Cl][Pt][Cl]	CCD-18Co	ATP luminescence	–	GI50	1.1 µg/mL
N.N.O=C([O-])C1(C(=O)[O-])CCC1.[Pt+2]	PNT2	MTT	96 h	IC50	27 µM
CC[C@@]1(O)C(=O)OCc2c1cc1n(c2=O)Cc2cc3cc4c(cc3nc2-1)OCO4	HepG2	MTT	72 h	IC50	0.022 µM
N.N.[Cl][Pt][Cl]	HepG2	MTT	20 µM	inhibition	88.5%
CC[C@@]1(OC(=O)C(C)c2ccc(CC(C)C)cc2)C(=O)OCc2c1cc1n(c2=O)Cc2cc3cc4c(cc3nc2-1)OCO4 (stereo partly shown)	HepG2	MTT	–	IC50	> 5 µM
CC1=C(O)C(=O)C=C2C1=CC=C1[C@@]2(C)CC[C@@]2(C)[C@@H]3C[C@](C)(C(=O)O)CC[C@]3(C)CC[C@]12C	Huh-7	MTT	20 µM	inhibition	77.3%
CCOC(=O)C1=C(N)N(c2ccc(C(=O)OCC)cc2)C(O)=C(C#N)C12C(=O)Nc1ccccc12 (stereo not shown)	HepG2	MTT	12.5 µM, 24 h	viability	33.9%
CCC1(OC(=O)C(C)c2ccc3cc(OC)ccc3c2)C(=O)OCc2c1cc1n(c2=O)Cc2cc3cc4c(cc3nc2-1)OCO4 (stereo not shown)	HepG2	MTT	–	IC50	3.5 µM
